ChEMBL document CHEMBL3227946, “Antianaphylactic agents. 1. 2-(Acylamino)oxazoles” (1979)
The source made the active and inactive calls. The rule behind the calls is not given here.

Legend:
[1] = Antianaphylactic activity in ovalbumin sensitized albino guinea pig chopped lung assessed as inhibition of antigen-induced histamine release at 10 ug/mL after 15 mins relative to control; format: functional, Cavia porcellus
Summary of the method: (§1)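 Lungs were perfused with Tyrode's, chopped into 0.5-mm cubes and split into 100-mg aliquots. Aliquots were challenged with antigen ± compound and rocked at 37 °C for 15 min. Unchallenged controls gave spontaneous release. Supernatant histamine or SRS-A was bioassayed on guinea pig ileum against standards. Values are % inhibition, mean of four samples.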

Rattus norvegicus = assay: Antianaphylactic activity in antiovalbumin IgE serum-treated Wistar rat at 2 x 100 mg/kg, po administered 2.5 hrs prior to ovalbumin challenge measured after 45 mins by passive cutaneous anaphylaxis test; format: functional, organism-based; parameters: dose 100 mg/kg; conditions: in the assay text read “2 hrs and again 30 mins prior to” for “2.5 hrs prior to”
Summary of the method: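 Female Wistar rats, shaved and lightly anaesthetized, received an intradermal abdominal injection of diluted rat antiovalbumin IgE serum. After 24 h they were challenged iv with ovalbumin mixed with dye. Compound was given at 2 h and again at 30 min before challenge. Rats were killed 45 min after challenge and the blue area on the inner skin surface was measured.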

[2] = Antianaphylactic activity in ovalbumin sensitized albino guinea pig chopped lung assessed as inhibition of antigen-induced slow-reacting substance of anaphylaxis release at 10 ug/mL after 15 mins relative to control; format: functional, Cavia porcellus; summary of the method: as §1
[3] = Antianaphylactic activity in human chopped lung treated with atopic serum isolated from patients allergic to cocksfoot pollen assessed as inhibition of antigen-induced histamine release at 10 ug/mL after 15 mins relative to control; format: functional; conditions: 0.25 h
Summary of the method: (§2)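 Surgical human lung (bronchial carcinoma resections) was washed in Hank's, chopped into 0.5-mm cubes and incubated for 18 h at 18 °C with atopic serum from cocksfoot pollen-allergic patients. Tissue was washed, equilibrated in Tyrode's at 37 °C and challenged with saline pollen extract ± compound for 15 min. Histamine or SRS-A in the supernatant was bioassayed on guinea pig ileum. Values are % inhibition, mean of four samples.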

[4] = Antianaphylactic activity in human chopped lung treated with atopic serum isolated from patients allergic to cocksfoot pollen assessed as inhibition of antigen-induced slow-reacting substance of anaphylaxis release at 10 ug/mL after 15 mins relative to control; format: functional; conditions: 0.25 h; summary of the method: as §2
Cavia porcellus [5] = assay: (§3) Antianaphylactic activity in ovalbumin/ovalbumin aerosol sensitized guinea pig bronchospasm model assessed as ratio of mean collapse time after pretreatment with compound to mean collapse time of control animal at 2 x 100 mg/kg, po compound administered prior to antigen challenge by Herxheimer test; format: functional
Summary of the method: (§4)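 Ovalbumin-sensitized male guinea pigs were exposed in a chamber to ovalbumin aerosol (1% w/v) until a convulsive cough; that time is the collapse time. Compound was given orally either 2 h before challenge or in two doses at 0.5 and 3 h before. Where used, mepyramine was given at 0.5 mg/kg sc 0.5 h before. Ratio is mean collapse time of treated animals over that of controls.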

Cavia porcellus [6] = assay: as §3, with “with compound in presence of mepyramine to mean” for “with compound to mean”; format: functional; summary of the method: as §4

Structure (SMILES)	inhibition (INH) [1] [%]	Activity (Rattus norvegicus)	inhibition (INH) [2] [%]	inhibition at 10 µg/mL [3] [%]	inhibition at 10 µg/mL [4] [%]	Ratio (Cavia porcellus [5])	Ratio (Cavia porcellus [6])
CCCCN(C(=O)C(C)C)c1ncco1	8	inactive	44	–	–	–	–
CCCCN(C(=O)C(C)CC)c1nc(C)co1 (stereo in doubt; 38) [listing 1 of 2 here]	8	–	63	–	–	–	–
CCCCN(C(=O)C(CC)CC)c1nc(C)co1	29	inactive	55	–	–	–	–
CCCCN(C(=O)C1CCCCC1)c1nc(C)co1	27	inactive	32	29	26	–	–
CCC(=O)N(c1nc(C)co1)C(C)C	–	inactive	17	0	0	–	–
CCN(C(=O)C(C)C)c1nc(C)c(C)o1	13	inactive	21	–	–	–	–
CCCCN(C(=O)C1CCCCCC1)c1nc(C)co1	0	inactive	49	–	–	–	–
CCCCC(=O)N(c1nc(C)co1)C(C)C	0	inactive	0	0	0	–	–
CCCCCC(=O)N(CCC)c1nc(C)co1	44	inactive	47	44	47	1.4	4.7
CCCCN(C(=O)C1CCC1)c1nc(C)co1	34	inactive	74	0	55	1.5	7.4
CCCCN(C(=O)C(C)C)c1ncc(C)o1	31	inactive	52	–	–	–	–
CCCCN(C(=O)C1CCCC1)c1nc(C)co1	47	inactive	66	0	69	–	–
CCCCN(C(=O)C(C)C)c1nc(-c2ccccc2)co1	23	inactive	39	–	–	–	–
CCCCN(C(=O)C(C)CC)c1nc(C)co1 (stereo in doubt; 38) [listing 2 of 2 here]	–	inactive	–	–	–	–	–
CCCC(=O)N(c1nc(C)co1)C(C)CC (stereo not drawn)	6	inactive	34	–	–	–	–
CCCCN(C(=O)C(C)C)c1nc(C2CCCCC2)co1	–	inactive	0	–	–	–	–
CCCCN(C(=O)Cc1ccccc1)c1nc(C)co1	0	inactive	31	–	–	–	–
Cc1coc(N(C(=O)C(C)C)C(C)C)n1	–	inactive	10	0	0	–	–
CCC(C)N(C(=O)C(C)C)c1nc(C)co1 (stereo not drawn)	3	inactive	13	–	–	–	–
CC(=O)N(C)c1nc(C)c(C)o1	–	inactive	17	–	–	–	–
CCCCN(C(=O)C(C)CC)c1nc(C)co1 (racemic)	54	–	76	5	36	–	–
CCCCN(C(=O)C(C)C)c1nc(-c2ccc(Cl)cc2)co1	44	inactive	37	–	–	–	–
CCCCN(C(=O)C1CCC1)c1nc(C)c(C)o1	0	inactive	10	–	–	–	–
CCCCC(=O)N(CCC)c1nc(C)co1	48	inactive	55	0	38	0.8	5.8
CCCCN(C(=O)C(C)C)c1nc(C)c(C)o1	49	inactive	43	49	43	–	–
CCCCN(C(=O)C(C)C)c1nc(CC)co1	20	inactive	41	–	–	–	–
CN1CCC(=C2c3ccccc3CC(=O)c3sccc32)CC1.O=C(O)/C=C/C(=O)O [KETOTIFEN FUMARATE]	37	–	38	–	–	–	–
